In ChEMBL document CHEMBL4196123, “Discovery of an Orally Bioavailable Dual PI3K/mTOR Inhibitor Based on Sulfonyl-Substituted Morpholinopyrimidines” (ACS Med Chem Lett, 2018):
Active and inactive are the calls of the source. No cut-off for these calls is given here.

How the values were obtained:
[1] = biological target: PI3-kinase p110-alpha/p85-alpha (Homo sapiens, UniProt P42336); assay: Inhibition of recombinant human full length N-terminal His-tagged p110alpha/p85alpha expressed in baculovirus expression system using PIP2 as substrate measured after 1 hr by Alexa633 Tracer-based fluorescence polarization assay
In short: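 PI3Kα enzyme inhibition; IC50 is the mean of duplicate measurements.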

[2] = Inhibition of PI3K in human PC3 cells assessed as reduction in AKT phosphorylation at Ser473 measured after 2 hrs by fluorescence assay; format: cell-based; conditions: PC-3, 2 h
T47D = assay: Antiproliferative activity against human T47D cells harboring PI3KCA H1047R mutant after 72 hrs by MTT assay; format: functional, cell-based
MCF7 = assay: Antiproliferative activity against human MCF7 cells harboring PIK3CA E545K mutant after 72 hrs by MTT assay; format: functional, cell-based; conditions: MCF7, 72 h
PI3K p110 beta/p85 alpha = PI3K p110 beta/p85 alpha (Homo sapiens, UniProt P42338); assay: Inhibition of recombinant human full-length N-terminal His6-tagged p110beta/recombinant human full length p85alpha expressed in baculovirus infected Sf21 insect cells using PIP2 as substrate measured after 1 hr by Alexa633 Tracer-based fluorescence polarization assay
[3] = biological target: Serine/threonine-protein kinase mTOR (Homo sapiens, UniProt P42345); assay: Inhibition of recombinant human GST-tagged mTOR catalytic domain (1360 to 2549 residues) expressed in baculovirus expression system using GFP-4EBP1 as substrate measured after 1 hr by Lathascreen method
[4] = biological target: Serine/threonine-protein kinase ATR (Homo sapiens) (UniProt Q13535); assay: Inhibition of ATR in human HT-29 cells assessed as reduction in camptothecin-induced Chk1 phosphorylation at Ser345 residue at 10 uM pretreated for 1 hr followed by camptothecin addition; format: cell-based
In short: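 HT-29 cells were pretreated with compound for 1 h, then exposed to camptothecin to induce DNA damage. ATR activity was read as phosphorylation of its substrate Chk1, with total Chk1 and β-actin as internal controls. […] served as reference inhibitor.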

[5] = Intrinsic clearance in human liver microsomes at […] pretreated up to 45 mins followed by NADPH addition and measured by LC-MS/MS analysis; format: ADME, microsome; conditions: read-out: CLH
HUVEC = assay: Cytotoxicity against HUVEC after 72 hrs by MTT assay; format: cell-based; conditions: Homo sapiens
[6] = biological target: PI3-kinase p110-alpha/p85-alpha (Homo sapiens, UniProt P42336, E542K); assay: Inhibition of recombinant human His-tagged p85alpha/p110alpha E542K mutant expressed in insect cells
[7] = biological target: PI3-kinase p110-alpha/p85-alpha (Homo sapiens, UniProt P42336, E545K); assay: Inhibition of recombinant human His-tagged p85alpha/p110alpha E545K mutant expressed in insect cells
[8] = biological target: Phosphatidylinositol 4,5-bisphosphate 3-kinase catalytic subunit alpha isoform (Homo sapiens, UniProt P42336, H1047R); assay: Inhibition of p110alpha H1047R mutant (unknown origin)
Cytochrome P450 2C8 = Cytochrome P450 2C8 (Homo sapiens, UniProt P10632); assay: Inhibition of CYP2C8 in human liver microsomes using paclitaxel as substrate pretreated for 5 mins followed by NADPH addition and measured after 10 mins by LC-MS analysis; format: ADME
Cytochrome P450 2C9 = Cytochrome P450 2C9 (Homo sapiens, UniProt P11712); assay: Inhibition of CYP2C9 in human liver microsomes using diclofenac as substrate pretreated for 5 mins followed by NADPH addition and measured after 10 mins by LC-MS analysis; format: ADME
Cytochrome P450 3A4 [9] = biological target: T1, Cytochrome P450 3A4 (Homo sapiens, UniProt P08684); assay: Inhibition of CYP3A4 in human liver microsomes using testosterone as substrate pretreated for 5 mins followed by NADPH addition and measured after 5 mins by LC-MS analysis; format: ADME
Cytochrome P450 3A4 [10] = biological target: T1, Cytochrome P450 3A4; assay: Inhibition of CYP3A4 in human liver microsomes using midazolam as substrate pretreated for 5 mins followed by NADPH addition and measured after 5 mins by LC-MS analysis; format: ADME
[11] = biological target: Voltage-gated inwardly rectifying potassium channel KCNH2 (Homo sapiens, UniProt Q12809); assay: Inhibition of recombinant human ERG expressed in CHO cells by automated whole cell patch clamp Qpatch method; format: cell-based
[12] = Apparent permeability across basolateral to apical side in human Caco2 cells measured after 90 mins by LC-MS/MS analysis; format: ADME, cell-based; conditions: Caco-2
[13] = Efflux ratio of apparent permeability from basolateral to apical side over apical to basolateral side in human Caco2 cells after 90 mins by LC-MS/MS analysis; format: ADME, cell-based; conditions: Caco-2
[14] = Volume of distribution at steady state in CD1 mouse at 5 mg/kg, iv by LC-MS/MS analysis; format: ADME, organism-based; conditions: in vivo, read-out: Vdss
[15] = Half life in CD1 mouse at 5 mg/kg, iv by LC-MS/MS analysis; format: ADME, organism-based; conditions: in vivo
[16] = AUClast in CD1 mouse at 5 mg/kg, iv by LC-MS/MS analysis; format: ADME, organism-based; set-up: dose 5 mg/kg, time 0 - last, route intravenous; conditions: in vivo
[17] = Cmax in CD1 mouse at 10 mg/kg, po administered via gavage by LC-MS/MS analysis; format: ADME, organism-based; set-up: dose 10 mg/kg, route oral; conditions: in vivo
[18] = Tmax in CD1 mouse at 10 mg/kg, po administered via gavage by LC-MS/MS analysis; format: ADME, organism-based; conditions: in vivo
[19] = Half life in CD1 mouse at 10 mg/kg, po administered via gavage by LC-MS/MS analysis; format: ADME, organism-based; conditions: in vivo
[20] = AUClast in CD1 mouse at 10 mg/kg, po administered via gavage by LC-MS/MS analysis; format: ADME, organism-based; set-up: dose 10 mg/kg, time 0 - last, route oral; conditions: in vivo
[21] = Oral bioavailability in CD1 mouse at 10 mg/kg administered via gavage by LC-MS/MS analysis; format: ADME, organism-based; conditions: in vivo
HT-29 = assay: Antitumor activity against human HT-29 cells harboring PIK3CA P449T mutant xenografted in Balb/c nu/nu mouse assessed as tumor growth inhibition at 3.75 mg/kg, po administered daily via gavage for 27 days relative to control; format: functional; conditions: HT-29, po, 648 h, read-out: TGI
In short: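 Balb/c nu/nu mice carrying HT-29 xenografts were dosed by daily oral gavage for 27 days, starting when mean tumor size was about 240 mm³; vehicle group as control. Tumor volume estimated over time, and TGI calculated after 27 days. Mean ± SEM, n = 6. Dunnett's multiple comparison test.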

Mus musculus [22] = assay: Toxicity in Balb/c nu/nu mouse xenografted with human HT-29 cells harboring PIK3CA P449T mutant assessed as survival at 7.5 mg/kg, po administered daily via gavage for 27 days measured post last dose; format: organism-based; conditions: in vivo, 648 h
In short: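 Balb/c nu/nu mice carrying HT-29 xenografts (PIK3CA P449T), dosed by daily oral gavage for 27 days starting when mean tumor size was about 240 mm³, alongside a vehicle group. Survival was recorded after the 27-day treatment. Body weight change was measured over time. n = 6 per group, mean ± SEM, Dunnett's multiple comparison test.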

Mus musculus [23] = assay: Toxicity in Balb/c nu/nu mouse xenografted with human HT-29 cells harboring PIK3CA P449T mutant assessed as body weight loss at 7.5 mg/kg, po administered daily via gavage for 27 days relative to control; format: organism-based; conditions: in vivo, 648 h
In short: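 Balb/c nu/nu mice with HT-29 xenografts (mean tumor about 240 mm³) received daily oral gavage for 27 days. Body weight change was measured and plotted over time. Mean ± SEM, n = 6.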

T1 sequence (P08684 whole entry): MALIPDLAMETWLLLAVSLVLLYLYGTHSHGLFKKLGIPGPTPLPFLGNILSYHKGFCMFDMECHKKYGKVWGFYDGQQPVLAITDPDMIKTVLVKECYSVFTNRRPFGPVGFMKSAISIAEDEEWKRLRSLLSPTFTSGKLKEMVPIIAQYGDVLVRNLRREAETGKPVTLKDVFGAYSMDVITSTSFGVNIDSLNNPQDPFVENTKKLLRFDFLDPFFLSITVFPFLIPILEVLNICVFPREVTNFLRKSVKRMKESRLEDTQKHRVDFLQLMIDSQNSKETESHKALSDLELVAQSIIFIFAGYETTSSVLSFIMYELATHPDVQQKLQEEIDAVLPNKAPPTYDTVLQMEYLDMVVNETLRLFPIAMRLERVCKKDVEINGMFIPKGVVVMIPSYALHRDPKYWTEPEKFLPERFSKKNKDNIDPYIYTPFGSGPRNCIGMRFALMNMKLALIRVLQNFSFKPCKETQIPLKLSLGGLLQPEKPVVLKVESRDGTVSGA
Sequence of Phosphatidylinositol 4,5-bisphosphate 3-kinase catalytic subunit alpha isoform (P42336 whole entry H1047R, canonical isoform): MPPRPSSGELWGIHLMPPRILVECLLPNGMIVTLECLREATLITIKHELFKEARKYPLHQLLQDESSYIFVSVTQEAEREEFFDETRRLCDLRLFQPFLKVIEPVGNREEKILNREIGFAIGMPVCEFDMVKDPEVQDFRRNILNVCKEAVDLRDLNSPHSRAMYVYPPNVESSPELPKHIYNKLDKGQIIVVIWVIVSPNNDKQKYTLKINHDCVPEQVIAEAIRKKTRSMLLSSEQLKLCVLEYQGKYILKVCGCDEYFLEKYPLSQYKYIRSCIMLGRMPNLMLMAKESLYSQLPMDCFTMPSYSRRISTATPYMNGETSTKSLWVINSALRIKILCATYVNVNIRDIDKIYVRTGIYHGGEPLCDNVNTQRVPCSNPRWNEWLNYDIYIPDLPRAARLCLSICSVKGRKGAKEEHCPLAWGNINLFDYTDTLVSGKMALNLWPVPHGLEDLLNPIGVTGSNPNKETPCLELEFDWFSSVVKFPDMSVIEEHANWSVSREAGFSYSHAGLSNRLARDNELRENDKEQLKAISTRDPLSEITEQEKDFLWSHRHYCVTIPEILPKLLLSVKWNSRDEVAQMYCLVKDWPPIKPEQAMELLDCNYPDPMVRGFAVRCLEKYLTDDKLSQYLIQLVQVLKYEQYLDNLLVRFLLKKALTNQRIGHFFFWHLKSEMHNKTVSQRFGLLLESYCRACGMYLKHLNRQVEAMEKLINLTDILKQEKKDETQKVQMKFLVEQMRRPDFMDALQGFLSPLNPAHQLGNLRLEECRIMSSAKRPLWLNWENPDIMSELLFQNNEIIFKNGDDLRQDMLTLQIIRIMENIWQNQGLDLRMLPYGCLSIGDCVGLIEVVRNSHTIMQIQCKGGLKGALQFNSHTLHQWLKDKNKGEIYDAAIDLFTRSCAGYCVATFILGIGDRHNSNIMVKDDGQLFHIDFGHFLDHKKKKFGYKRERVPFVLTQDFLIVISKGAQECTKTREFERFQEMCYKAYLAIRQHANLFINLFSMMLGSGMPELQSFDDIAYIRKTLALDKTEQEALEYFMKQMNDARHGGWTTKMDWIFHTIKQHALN
Sequence of Cytochrome P450 2C8 (P10632 whole entry): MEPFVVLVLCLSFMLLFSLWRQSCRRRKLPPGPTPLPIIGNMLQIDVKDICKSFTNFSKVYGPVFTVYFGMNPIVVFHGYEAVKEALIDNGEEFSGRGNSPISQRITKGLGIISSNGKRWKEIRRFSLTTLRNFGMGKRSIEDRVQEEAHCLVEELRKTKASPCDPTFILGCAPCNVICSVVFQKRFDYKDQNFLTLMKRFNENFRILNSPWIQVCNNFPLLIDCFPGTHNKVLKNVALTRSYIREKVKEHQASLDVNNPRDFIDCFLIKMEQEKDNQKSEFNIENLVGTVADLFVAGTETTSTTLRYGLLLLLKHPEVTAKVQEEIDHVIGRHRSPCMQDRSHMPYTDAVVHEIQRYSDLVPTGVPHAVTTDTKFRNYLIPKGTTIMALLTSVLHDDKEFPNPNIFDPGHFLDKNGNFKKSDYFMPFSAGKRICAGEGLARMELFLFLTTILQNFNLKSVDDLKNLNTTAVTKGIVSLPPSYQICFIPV
Sequence of Serine/threonine-protein kinase ATR (Homo sapiens) (Q13535 whole entry, looked up): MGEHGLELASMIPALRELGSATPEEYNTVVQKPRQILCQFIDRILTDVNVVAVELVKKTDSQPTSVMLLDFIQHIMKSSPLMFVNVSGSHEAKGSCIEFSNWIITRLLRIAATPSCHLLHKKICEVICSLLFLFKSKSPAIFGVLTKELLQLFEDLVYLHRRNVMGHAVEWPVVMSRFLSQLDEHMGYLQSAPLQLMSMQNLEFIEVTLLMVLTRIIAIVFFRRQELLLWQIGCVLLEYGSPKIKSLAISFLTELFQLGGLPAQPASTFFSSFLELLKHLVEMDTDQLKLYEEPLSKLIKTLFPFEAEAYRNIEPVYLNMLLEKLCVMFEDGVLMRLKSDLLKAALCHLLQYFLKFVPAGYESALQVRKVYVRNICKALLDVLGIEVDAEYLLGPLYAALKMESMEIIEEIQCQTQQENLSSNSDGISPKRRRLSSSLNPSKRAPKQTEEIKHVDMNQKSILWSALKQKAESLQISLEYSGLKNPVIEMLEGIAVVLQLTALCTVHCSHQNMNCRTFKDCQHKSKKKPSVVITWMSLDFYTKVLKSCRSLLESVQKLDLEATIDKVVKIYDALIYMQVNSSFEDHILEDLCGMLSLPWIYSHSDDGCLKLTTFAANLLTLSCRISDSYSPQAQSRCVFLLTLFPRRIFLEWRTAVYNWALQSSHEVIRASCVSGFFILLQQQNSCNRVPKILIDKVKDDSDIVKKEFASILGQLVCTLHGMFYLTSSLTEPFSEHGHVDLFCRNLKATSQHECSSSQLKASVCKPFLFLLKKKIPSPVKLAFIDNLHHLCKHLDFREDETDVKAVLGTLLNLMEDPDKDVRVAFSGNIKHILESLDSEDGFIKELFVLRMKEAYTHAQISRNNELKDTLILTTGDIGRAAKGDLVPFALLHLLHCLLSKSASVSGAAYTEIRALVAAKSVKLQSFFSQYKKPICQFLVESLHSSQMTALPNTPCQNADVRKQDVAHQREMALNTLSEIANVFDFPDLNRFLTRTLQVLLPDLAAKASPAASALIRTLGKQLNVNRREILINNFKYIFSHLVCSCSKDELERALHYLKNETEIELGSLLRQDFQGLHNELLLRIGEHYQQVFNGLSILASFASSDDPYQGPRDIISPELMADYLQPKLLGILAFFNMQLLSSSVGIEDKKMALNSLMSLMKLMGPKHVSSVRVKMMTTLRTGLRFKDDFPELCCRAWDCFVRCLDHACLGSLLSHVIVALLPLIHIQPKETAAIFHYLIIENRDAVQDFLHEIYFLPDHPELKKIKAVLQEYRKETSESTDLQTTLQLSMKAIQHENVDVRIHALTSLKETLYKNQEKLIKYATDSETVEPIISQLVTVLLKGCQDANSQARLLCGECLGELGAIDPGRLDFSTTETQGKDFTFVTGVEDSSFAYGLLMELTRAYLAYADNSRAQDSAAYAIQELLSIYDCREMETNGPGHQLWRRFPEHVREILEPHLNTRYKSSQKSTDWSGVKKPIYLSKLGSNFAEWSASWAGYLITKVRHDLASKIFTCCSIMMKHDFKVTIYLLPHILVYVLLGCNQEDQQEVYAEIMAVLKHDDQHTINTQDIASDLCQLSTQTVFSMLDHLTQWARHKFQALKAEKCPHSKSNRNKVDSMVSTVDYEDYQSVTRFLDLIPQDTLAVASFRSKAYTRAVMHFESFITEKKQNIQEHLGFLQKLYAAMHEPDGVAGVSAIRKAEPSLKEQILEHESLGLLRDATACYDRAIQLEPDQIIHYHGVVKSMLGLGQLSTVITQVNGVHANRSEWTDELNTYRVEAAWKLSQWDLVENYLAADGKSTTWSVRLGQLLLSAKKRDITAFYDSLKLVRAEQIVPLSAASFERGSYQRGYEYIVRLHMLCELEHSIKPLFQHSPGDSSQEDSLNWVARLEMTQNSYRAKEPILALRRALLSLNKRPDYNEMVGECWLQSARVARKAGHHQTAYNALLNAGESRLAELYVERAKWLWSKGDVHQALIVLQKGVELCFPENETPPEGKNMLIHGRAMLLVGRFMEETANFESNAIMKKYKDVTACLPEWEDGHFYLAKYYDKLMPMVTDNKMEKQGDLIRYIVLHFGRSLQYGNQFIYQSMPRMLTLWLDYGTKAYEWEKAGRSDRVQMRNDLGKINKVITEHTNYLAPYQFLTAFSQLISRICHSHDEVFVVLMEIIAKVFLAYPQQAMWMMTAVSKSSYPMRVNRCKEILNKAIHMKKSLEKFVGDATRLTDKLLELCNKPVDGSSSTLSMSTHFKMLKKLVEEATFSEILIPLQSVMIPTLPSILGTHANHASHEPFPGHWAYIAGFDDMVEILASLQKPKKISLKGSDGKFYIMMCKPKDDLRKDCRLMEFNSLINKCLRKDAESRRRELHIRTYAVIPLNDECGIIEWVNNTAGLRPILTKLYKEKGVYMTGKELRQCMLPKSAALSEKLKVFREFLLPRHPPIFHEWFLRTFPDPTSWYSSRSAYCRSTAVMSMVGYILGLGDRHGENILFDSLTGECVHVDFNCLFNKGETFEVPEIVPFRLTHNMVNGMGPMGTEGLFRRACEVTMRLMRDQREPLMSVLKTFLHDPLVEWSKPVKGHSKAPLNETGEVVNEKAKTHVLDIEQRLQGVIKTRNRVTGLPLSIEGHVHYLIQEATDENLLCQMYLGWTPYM
Sequence of PI3-kinase p110-alpha/p85-alpha (Homo sapiens, UniProt P42336, E545K) (P42336 whole entry E545K, looked up, canonical isoform): as the sequence (P42336 whole entry H1047R, canonical isoform) above, with E545K, R1047H counted along it
Sequence of PI3-kinase p110-alpha/p85-alpha (Homo sapiens, UniProt P42336, E542K) (P42336 whole entry E542K, looked up): as the sequence (P42336 whole entry H1047R, canonical isoform) above, with E542K, R1047H counted along it

With C[C@H]1COCCN1c1nc(-c2cnc(N)cc2F)cc(C2(S(C)(=O)=O)CC2)n1 the IC50 [1] was 0.01 to 0.02 µM, the IC50 [2] was 0.196 µM and the IC50 (T47D) was 0.03 µM. The IC50 (MCF7) was 0.011 µM, the IC50 (PI3K p110 beta/p85 alpha) was 0.376 µM and the IC50 [3] was 0.186 µM. For the same compound, the inhibition [4] was “Active”, the CLint scaled [5] was 5 to 16 mL/min/kg and the IC50 (HUVEC) was 0.108 µM. It also gave an IC50 [6] of 0.011 µM, an IC50 [7] of 0.011 µM and an IC50 [8] of 0.015 µM. The IC50 (Cytochrome P450 2C8) was > 10 µM, the IC50 (Cytochrome P450 2C9) was > 10 µM and the IC50 (Cytochrome P450 3A4 [9]) was > 10 µM. For the same compound, the IC50 (Cytochrome P450 3A4 [10]) was > 10 µM, the IC50 [11] was > 30 µM and the Papp B→A at 1.5 h [12] was > 10 ×10⁻⁶ cm/s. The efflux ratio at 1.5 h [13] was 0.66, the Vd [14] was 1.4 L/kg and the half-life [15] was 1.59 h. It also gave an AUC(0-t) [16] of 5440 ng·h/mL, a Cmax [17] of 2980 ng/mL and a Tmax [18] of 0.25 h. The half-life [19] was 2.87 h, the AUC(0-t) [20] was 10400 ng·h/mL and the bioavailability [21] was 94.6%. The inhibition in vivo at 3.75 mg/kg (HT-29) was 54.4%, the Activity (Mus musculus [22]) was “Non-Toxic” and the Activity (Mus musculus [23]) was 15%.
